ChEMBL document CHEMBL5244228, “Novel linked butanolide dimer compounds increase adiponectin production during adipogenesis in human mesenchymal stem cells through peroxisome proliferator-activated receptor γ modulation” (Eur J Med Chem, 2020)
Active and inactive are the calls of the source. No cut-off for these calls is given here.

Legend:
[1] = biological target: T1, Peroxisome proliferator-activated receptor delta (Homo sapiens) (UniProt Q03181); assay: Displacement of Fluormone Pan-PPAR Green from GST-tagged human PPAR-delta ligand binding domain at 10 uM by LanthaScreen TR-FRET competitive binding assay
T1 sequence (whole entry): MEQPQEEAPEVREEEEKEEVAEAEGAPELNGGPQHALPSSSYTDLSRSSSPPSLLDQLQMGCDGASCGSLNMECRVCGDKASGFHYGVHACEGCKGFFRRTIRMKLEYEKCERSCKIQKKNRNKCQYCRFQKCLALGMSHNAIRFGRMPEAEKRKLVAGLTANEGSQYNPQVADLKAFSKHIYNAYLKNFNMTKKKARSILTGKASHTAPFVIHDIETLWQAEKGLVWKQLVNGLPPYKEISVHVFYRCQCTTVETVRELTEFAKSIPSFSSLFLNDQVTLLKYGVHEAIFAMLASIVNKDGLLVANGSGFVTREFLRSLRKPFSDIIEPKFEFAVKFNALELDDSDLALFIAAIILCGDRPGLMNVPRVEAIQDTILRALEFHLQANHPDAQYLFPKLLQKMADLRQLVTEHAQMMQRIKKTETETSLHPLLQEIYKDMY
Procedure, shortened: (§1)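 TR-FRET competitive binding run with a LanthaScreen kit, following a previously described protocol; values read on a plate reader.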

[2] = biological target: T2, Peroxisome proliferator-activated receptor alpha (Homo sapiens) (UniProt Q07869); assay: Displacement of Fluormone Pan-PPAR Green from GST-tagged human PPAR-alpha ligand binding domain at 10 uM by LanthaScreen TR-FRET competitive binding assay; procedure, shortened: as §1
T2 sequence (whole entry): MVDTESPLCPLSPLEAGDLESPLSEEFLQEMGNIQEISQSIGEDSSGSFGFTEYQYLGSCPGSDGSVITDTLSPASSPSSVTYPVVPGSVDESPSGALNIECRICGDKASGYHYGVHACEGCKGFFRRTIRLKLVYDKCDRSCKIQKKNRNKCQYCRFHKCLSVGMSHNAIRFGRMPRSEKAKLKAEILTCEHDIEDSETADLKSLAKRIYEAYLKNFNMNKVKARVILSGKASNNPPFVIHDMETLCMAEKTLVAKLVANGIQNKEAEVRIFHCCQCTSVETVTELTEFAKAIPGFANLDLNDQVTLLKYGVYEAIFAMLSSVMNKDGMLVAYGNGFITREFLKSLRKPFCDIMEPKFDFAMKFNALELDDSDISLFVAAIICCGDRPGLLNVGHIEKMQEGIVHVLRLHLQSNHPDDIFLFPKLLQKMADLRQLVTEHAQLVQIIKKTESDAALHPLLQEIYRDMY

[3] = biological target: T3, Peroxisome proliferator-activated receptor gamma (Homo sapiens) (UniProt P37231); assay: Displacement of Fluormone Pan-PPAR Green from GST-tagged human PPAR-gamma ligand binding domain at 10 uM by LanthaScreen TR-FRET competitive binding assay; procedure, shortened: as §1
T3 sequence (whole entry): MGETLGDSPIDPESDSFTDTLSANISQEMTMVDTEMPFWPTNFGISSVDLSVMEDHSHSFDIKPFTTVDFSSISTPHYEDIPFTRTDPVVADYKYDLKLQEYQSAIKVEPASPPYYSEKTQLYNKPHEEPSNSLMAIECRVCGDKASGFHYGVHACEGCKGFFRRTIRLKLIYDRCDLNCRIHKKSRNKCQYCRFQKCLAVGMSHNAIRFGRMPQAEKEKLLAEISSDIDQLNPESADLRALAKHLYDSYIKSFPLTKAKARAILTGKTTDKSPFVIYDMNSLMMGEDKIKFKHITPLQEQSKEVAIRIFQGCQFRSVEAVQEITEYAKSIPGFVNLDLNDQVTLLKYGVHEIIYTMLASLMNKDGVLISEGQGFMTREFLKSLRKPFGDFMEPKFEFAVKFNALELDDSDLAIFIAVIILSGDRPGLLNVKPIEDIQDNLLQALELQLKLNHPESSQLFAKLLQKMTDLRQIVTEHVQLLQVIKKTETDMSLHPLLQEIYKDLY

[4] = biological target: T4, Peroxisome proliferator-activated receptor gamma (Homo sapiens, UniProt P37231); assay: Displacement of [3H]rosiglitazone from human PPAR-gamma incubated for 1 day by radioligand binding assay
T4 sequence (P37231 whole entry): T3 sequence (whole entry)

[5] = biological target: T4, Peroxisome proliferator-activated receptor gamma; assay: Agonist activity at PPAR-gamma in human BMMSC cells assessed as induction of adiponectin production in presence of IDX adipogenic induction medium and measured on day 5 by ELISA; assay type: cell-based
[6] = biological target: T3, Peroxisome proliferator-activated receptor gamma (Homo sapiens); assay: Partial agonist activity at PPAR-gamma in human BMMSC cells assessed as inhibition of pioglitazone-induced adiponectin production at 1 to 10 uM in presence of IDX adipogenic induction medium and pioglitazone and measured on day 5 by ELISA; assay type: cell-based; details: filed as partial agonist, dose 1-10 µM, time 5.0 day
Procedure, shortened: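 Human bone marrow MSCs grown in DMEM (1 g/L glucose), 10% FBS, 1% pen-strep. Adipogenesis induced in DMEM (4.5 g/L glucose), 10% FBS, insulin, dexamethasone, IBMX, with compounds co-added alongside pioglitazone. Supernatants collected on day 5; adiponectin quantified by ELISA. Mean ± SD, n = 3.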

[7] = biological target: T3, Peroxisome proliferator-activated receptor gamma (Homo sapiens); assay: Displacement of [3H]rosiglitazone from human PPAR-gamma at 30 uM incubated for 1 day by radioligand binding assay; details: filed as agonist

In the case of `CCCCCCCCCC/C=C1/C(=O)O[C@@H](C)[C@H]1O`, the Activity [1] is reported as “inactive”, the Activity [2] is reported as “inactive” and the Activity ([3]; filed as agonist) is reported as “Active”.

`CCCCCCCCCCCCC/C=C1/C(=O)O[C@@H](C)[C@H]1O` was tested, and the Activity [1] was “inactive”, the Activity [2] was “inactive” and the Ki [4] was 9.2 µM. The EC50 [5] was over 30 µM, the Activity ([3]; filed as partial agonist) was “Active” and the Activity [6] was “Dose-Dependent Effect”.

`CCCCCCCCC/C=C1/C(=O)O[C@@H](C)[C@H]1O` was tested, and the Activity [1] was “inactive”, the Activity [2] was “inactive” and the Activity ([3]; filed as agonist) was “Active”.

For `CCCCC/C=C1/C(=O)O[C@@H](C)[C@H]1O`, the Activity [1] was “inactive”, the Activity [2] was “inactive” and the Activity ([3]; filed as agonist) was “Active”.

`CCCCCCCCCCC/C=C1/C(=O)O[C@@H](C)[C@H]1O` was tested, and the Activity [1] was “inactive”, the Activity [2] was “inactive” and the Activity ([3]; filed as agonist) was “Active”.

With `CCC/C=C1/C(=O)O[C@@H](C)[C@H]1O` the Activity [1] was “inactive”, the Activity [2] was “inactive” and the Ki [4] was over 30 µM. The EC50 [5] was 25.3 µM, the Activity ([3]; filed as agonist) was “Active” and the Activity [7] was 48.5%.

In the case of `CCCCC/C=C1/C(=O)O[C@@H](C)[C@@H]1O`, the Activity [1] is reported as “inactive”, the Activity [2] is reported as “inactive” and the Activity ([3]; filed as agonist) is reported as “Active”.

For `CCCCCCC/C=C1/C(=O)O[C@@H](C)[C@H]1O`, the Activity [1] was “inactive”, the Activity [2] was “inactive” and the Activity ([3]; filed as agonist) was “Active”.

In the case of `CCCCCCCC/C=C1/C(=O)O[C@@H](C)[C@H]1O`, the Activity [1] is reported as “inactive”, the Activity [2] is reported as “inactive” and the Activity ([3]; filed as agonist) is reported as “Active”.

In the case of `CCCCCCCCCCCC/C=C1/C(=O)O[C@@H](C)[C@H]1O`, the Activity [1] is reported as “inactive”, the Activity [2] is reported as “inactive” and the Activity ([3]; filed as agonist) is reported as “Active”.

`CCCC=C1C(=O)O[C@@H](C)[C@@H]1O` was tested, and the Activity [1] was “inactive”, the Activity [2] was “inactive” and the Ki [4] was 22 µM. For the same compound, the EC50 [5] was 19 µM and the Activity ([3]; filed as agonist) was “Active”.

`CCCCCCCCCCCCC/C=C1/C(=O)O[C@@H](C)[C@@H]1O` was tested, and the Activity [1] was “inactive”, the Activity [2] was “inactive” and the Ki [4] was 1.9 µM. For the same compound, the EC50 [5] was over 30 µM and the Activity ([3]; filed as agonist) was “Active”.
